Laboratory results from PubChem BioAssay AID720574 (Broad Institute, 2013).
Among all 96,000 compounds or so, about 140 (0.15%) were called active.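 The calls were made as follows: active = mean replicate inhibition above about 25%, with at least 55% of replicates also reaching it (limit read from the data, passing the limit was not always enough); inconclusive = only one of those two conditions met; inactive = neither condition met.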 The list comes from a sample in which actives are over-represented; it also holds similar structures and randomly drawn compounds.

The molecules below were run against Lysine-specific demethylase 4C (Homo sapiens) (UniProt Q9H3R0) (assay: KDM4C H3K9me3 demethylation inhibition – biochemical, single concentration HTS, primary screen (AID 720574)). Conditions: GST-KDM4C 2-372, H3K9me3 peptide, LANCE TR-FRET; at 12.5 µM; active compounds read high.
Sequence of Lysine-specific demethylase 4C (Homo sapiens) (Q9H3R0 2-372 limits assumed): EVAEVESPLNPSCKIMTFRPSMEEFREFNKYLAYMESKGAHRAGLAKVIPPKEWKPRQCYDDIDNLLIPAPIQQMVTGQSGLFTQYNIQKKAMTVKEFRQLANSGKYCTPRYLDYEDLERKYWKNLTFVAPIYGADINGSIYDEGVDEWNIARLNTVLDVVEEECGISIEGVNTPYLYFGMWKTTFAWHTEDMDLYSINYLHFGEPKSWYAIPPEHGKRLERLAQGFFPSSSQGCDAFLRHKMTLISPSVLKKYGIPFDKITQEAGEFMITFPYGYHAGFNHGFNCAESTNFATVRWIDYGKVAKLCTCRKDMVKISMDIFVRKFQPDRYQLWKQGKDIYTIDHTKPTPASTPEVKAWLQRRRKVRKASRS
Summary of the method: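 material = GST-tagged GASC-1 (JMJD2C) catalytic fragment, aa 2-372 | amount = enzyme final amount 10 nM | medium = HEPES buffer, pH 7.5, plus ascorbate | also added = H3K9me3 peptide substrate, Fe(II), 2-oxoglutarate | dosing = single dose | times = 30 min demethylation and 1 h detection at room temperature | detection = LANCE TR-FRET | read-out basis = Fall in 671/618 emission ratio as inhibition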
With `C[C@H](CO)N1C[C@H](C)[C@H](CN(C)CC2CCCCC2)OCCCC[C@H](C)Oc2ccc(NS(=O)(=O)c3ccc(F)cc3)cc2C1=O` the inhibition was -1.51% (inactive). In the case of `O=C(NC1CCCC1)[C@H]1[C@H](CO)[C@H]2Cn3c(ccc(-c4ccccc4)c3=O)[C@H]2N1CCc1ccccc1`, the inhibition is reported as 3.27% (inactive). In the case of `CCCN1C[C@@H](C)[C@@H](OC)CN(C)C(=O)c2ccc(NC(=O)CC(F)(F)F)cc2OC[C@H]1C`, the inhibition is reported as -0.121% (inactive). `COc1ccc(NC(=O)N(C)C[C@H]2OCCCC[C@@H](C)Oc3ccc(NC(=O)NC4CCCCC4)cc3C(=O)N([C@H](C)CO)C[C@H]2C)cc1` was tested, and the inhibition was -1.08% (inactive). In the case of `COc1ccc2c3c(n(C)c2c1)[C@H](CO)NCC31CCN(C(=O)Nc2ccccc2F)CC1`, the inhibition is reported as 0.753% (inactive). For `O=C(c1cnccn1)N1CC(=O)N2[C@H](C1)[C@@H](c1ccc(C#CC3CCCC3)cc1)[C@@H]2CO`, the inhibition was 7.28% (inactive). For `C[C@@H]1CN([C@@H](C)CO)S(=O)(=O)c2ccc(C#Cc3ccc(F)cc3)cc2O[C@H]1CN(C)C(=O)NC1CCCC1`, the inhibition was 55.9% (active). For `O=C(C[C@H]1CC[C@H]2[C@@H](COC[C@H](O)CN2S(=O)(=O)c2cccc(F)c2)O1)NC1CCC1`, the inhibition was 0.711% (inactive). With `COc1ccc2c3c([nH]c2c1)[C@@H](CO)N(Cc1ccccc1)CC31CCN(Cc2cncnc2)CC1` the inhibition was -1.85% (inactive). In the case of `COCC(=O)Nc1ccc2c(c1)[C@@H]1C[C@H](CC(=O)NCc3ccc(-c4ccccc4)cc3)O[C@H](CO)[C@@H]1O2`, the inhibition is reported as -3.13% (inactive). With `CCNC(=O)C[C@@H]1CC[C@@H]2[C@H](COc3ccc(NS(=O)(=O)c4ccccc4C)cc3C(=O)N2C)O1` the inhibition was 2.37% (inactive). For `COc1cccc(-c2ccc3n(c2=O)C[C@@H]2[C@@H](CO)[C@H](C(=O)NC4CCC4)[C@H]3N2C)c1`, the inhibition was 1.02% (inactive). With `C[C@H]1CCCCO[C@@H](CN(C)C(=O)Nc2cccc3ccccc23)[C@@H](C)CN([C@@H](C)CO)C(=O)c2cc(NS(=O)(=O)c3cn(C)cn3)ccc2O1` the inhibition was -7.92% (inactive). `CN1C[C@H]2[C@@H](c3ccccc31)[C@@H](CO)N2C(=O)Nc1ccccc1` was tested, and the inhibition was -2.7% (inactive). With `CCCC#Cc1ccc([C@H]2[C@H](CO)N3C(=O)CN(C(=O)c4ccc(F)cc4)C[C@@H]23)cc1` the inhibition was 0.883% (inactive). For `CO[C@@H]1CN(C)C(=O)c2cc(NC(=O)C3CC3)ccc2OC[C@H](C)N(Cc2ccc(F)cc2)C[C@@H]1C`, the inhibition was -0.0715% (inactive). With `COc1ccc(S(=O)(=O)N(C)C[C@H]2Oc3c(NC(=O)CCCCCC(=O)Nc4ccccc4N)cccc3C(=O)N([C@H](C)CO)C[C@H]2C)cc1` the inhibition was 0.35% (inactive). `COc1ccc(S(=O)(=O)Nc2ccc3c(c2)C(=O)N([C@@H](C)CO)C[C@H](C)[C@@H](CN(C)C(=O)NC(C)C)OCCCC[C@H](C)O3)cc1` was tested, and the inhibition was 0.601% (inactive). In the case of `C[C@H](CO)N1C[C@H](C)[C@@H](CN(C)Cc2ccc(Oc3ccccc3)cc2)Oc2ccc(NS(=O)(=O)c3ccc(F)cc3)cc2CC1=O`, the inhibition is reported as -2.45% (inactive). In the case of `COCC#Cc1ccc([C@H]2[C@H](CO)N3C(=O)CN(C(=O)Nc4ccccc4F)C[C@@H]23)cc1`, the inhibition is reported as 0.262% (inactive). In the case of `CO[C@H]1CN(C)C(=O)c2cc(NS(C)(=O)=O)ccc2OC[C@@H](C)N(C(=O)NC(C)C)C[C@@H]1C`, the inhibition is reported as 1.54% (inactive). With `CC(=O)N1[C@H](CO)[C@@H](c2ccccc2)[C@@H]1CN(CC(C)C)C(=O)c1ccccn1` the inhibition was 4.04% (inactive). For `O=C(NC1Cc2ccccc2C1)[C@H]1[C@H](CO)[C@H]2Cn3c(ccc(C4=CCCCC4)c3=O)[C@H]2N1CC1CC1`, the inhibition was 3.76% (inactive). In the case of `CCC(=O)N(C)C[C@H]1Oc2ncc(-c3ccccc3OC)cc2C(=O)N([C@H](C)CO)C[C@H]1C`, the inhibition is reported as 17.4% (inactive). In the case of `CCCC(=O)Nc1ccc2c(c1)C(=O)N(C)C[C@H](OC)[C@H](C)CN(C(=O)c1ccccn1)[C@H](C)CO2`, the inhibition is reported as 0.027% (inactive). With `COc1cccc(-c2ccc([C@@H]3[C@@H](CO)N4C(=O)CN(C(=O)C5CCCCC5)C[C@H]34)cc2)c1` the inhibition was -0.874% (inactive). In the case of `COCC(=O)N(C)C[C@H]1Oc2cc(C#C[C@@H](C)O)ccc2S(=O)(=O)N([C@H](C)CO)C[C@H]1C`, the inhibition is reported as 0.918% (inactive). With `CCCC(=O)Nc1ccc2c(c1)C(=O)N(C)[C@@H]1CC[C@H](CC(=O)NCCOC)O[C@H]1CO2` the inhibition was 0.186% (inactive). For `C[C@@H]1CN([C@@H](C)CO)C(=O)c2cc(C#C[C@@H](C)O)cnc2O[C@H]1CN(C)CC1CCOCC1`, the inhibition was 4.17% (inactive). For `CN1C[C@@H]2[C@H](c3ccccc31)[C@@H](CO)N2C(=O)Nc1ccccc1`, the inhibition was -1.64% (inactive). `CCCN1C[C@@H](C)[C@@H](OC)CN(C)C(=O)c2cc(NC(=O)c3ccccc3)ccc2OC[C@H]1C` was tested, and the inhibition was -1.49% (inactive). `O=C(c1ccncc1)N1CC[C@@H]2[C@H]1c1cc(Br)ccc1N[C@@H]2CO` was tested, and the inhibition was 1.89% (inactive). With `C/C=C/c1ccccc1[C@H]1[C@@H](C#N)N(c2nc(CC)cs2)[C@@H]1CO` the inhibition was -0.26% (inactive). For `O=C(NCc1ccncn1)[C@@H]1[C@@H](CO)[C@@H]2Cn3c(ccc(-c4ccc(F)cc4)c3=O)[C@@H]2N1CC1CC1`, the inhibition was 12.7% (inactive).
